According to ChEMBL document CHEMBL2216748 (J Med Chem, 2012):
One block for each compound: values may come before it. The source made the active and inactive calls. No cut-off for these calls is given here.

Experiments:
[1] = Thermal stability of the compound; type: physicochemical
Procedure, shortened: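 Capture compound incubated 30 min native at 4 °C or denatured at 80 °C as thermal stress. Biological stress was 30 min in HepG2 lysate at 4 and 37 °C. UV irradiation for 10 and 30 min was checked for a single defined photoproduct.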

[2] = biological target: Prothrombin (Homo sapiens) (UniProt P00734); assay: Binding affinity to human recombinant thrombin after 1 hr by Western blot analysis
Procedure, shortened: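 Purified human recombinant thrombin (2 μg) incubated with capture compound for 1 h at 4 °C, with or without preincubation with free drug as competitor. Sample UV-irradiated 10 min, captured on streptavidin beads, then analysed by silver-stained SDS-PAGE and by streptavidin-HRP blot to detect covalent biotinylation.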

[3] = biological target: Histamine N-methyltransferase (Homo sapiens) (UniProt P50135); assay: Binding affinity to HNMT in human HepG2 cell lysate after 1 hr by capture compound based LC/MS analysis; type: cell-free
Sequence of Histamine N-methyltransferase (Homo sapiens) (P50135 whole entry): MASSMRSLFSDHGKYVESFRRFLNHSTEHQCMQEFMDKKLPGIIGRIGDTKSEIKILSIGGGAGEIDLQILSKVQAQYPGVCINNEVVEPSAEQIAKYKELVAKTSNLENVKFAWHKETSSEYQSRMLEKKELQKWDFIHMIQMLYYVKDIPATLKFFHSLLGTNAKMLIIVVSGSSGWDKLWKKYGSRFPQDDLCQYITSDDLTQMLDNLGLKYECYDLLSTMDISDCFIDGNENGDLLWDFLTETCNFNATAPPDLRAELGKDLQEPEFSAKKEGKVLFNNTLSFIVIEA
Procedure, shortened: (§1)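 Capture compound MS: 400 μg HepG2 or K562 lysate in capture buffer, precleared with streptavidin beads 30 min at 4 °C. Competition controls preincubated 30 min at 4 °C with free drug (10 μL of 1 mM). Capture compound (10 μL of 50 μM) equilibrated 1 h at 4 °C, UV-irradiated 10 min, streptavidin bead pulldown, on-bead trypsin digestion, nanoLC-MS/MS. Spectral counts compared capture vs competition (t test). HepG2 in quadruplicate, K562 in duplicate.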

[4] = biological target: T1, Hypoxia up-regulated protein 1 (Homo sapiens) (UniProt Q9Y4L1); assay: Binding affinity to HYOU1 in human HepG2 cell lysate after 1 hr by capture compound based LC/MS analysis; type: cell-free; procedure, shortened: as §1
T1 sequence (whole entry): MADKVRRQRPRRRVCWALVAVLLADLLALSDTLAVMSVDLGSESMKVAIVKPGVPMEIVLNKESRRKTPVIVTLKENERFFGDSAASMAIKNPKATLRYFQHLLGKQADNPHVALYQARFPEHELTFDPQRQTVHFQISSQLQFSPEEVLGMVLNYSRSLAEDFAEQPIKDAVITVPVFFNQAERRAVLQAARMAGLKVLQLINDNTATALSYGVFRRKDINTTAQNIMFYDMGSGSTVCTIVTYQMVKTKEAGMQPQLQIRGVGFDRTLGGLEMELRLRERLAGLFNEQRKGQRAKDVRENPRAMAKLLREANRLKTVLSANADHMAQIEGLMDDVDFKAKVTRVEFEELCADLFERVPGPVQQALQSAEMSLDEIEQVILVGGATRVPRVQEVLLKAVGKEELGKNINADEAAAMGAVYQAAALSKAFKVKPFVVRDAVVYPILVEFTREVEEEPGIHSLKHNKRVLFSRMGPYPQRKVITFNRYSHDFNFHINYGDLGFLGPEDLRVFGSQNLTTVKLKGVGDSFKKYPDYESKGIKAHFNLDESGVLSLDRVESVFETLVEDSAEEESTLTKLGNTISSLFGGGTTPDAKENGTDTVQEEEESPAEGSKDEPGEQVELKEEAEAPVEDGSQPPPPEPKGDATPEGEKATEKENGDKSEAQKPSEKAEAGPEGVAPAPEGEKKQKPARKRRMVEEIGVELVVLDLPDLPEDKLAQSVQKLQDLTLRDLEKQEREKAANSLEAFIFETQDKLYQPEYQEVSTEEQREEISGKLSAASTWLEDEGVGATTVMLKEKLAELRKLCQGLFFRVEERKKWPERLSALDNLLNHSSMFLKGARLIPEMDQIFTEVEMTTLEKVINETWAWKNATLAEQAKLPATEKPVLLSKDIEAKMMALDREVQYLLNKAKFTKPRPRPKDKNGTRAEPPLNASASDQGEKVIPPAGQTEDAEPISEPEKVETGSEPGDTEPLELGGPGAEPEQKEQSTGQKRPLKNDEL

[5] = biological target: Heterogeneous nuclear ribonucleoproteins C1/C2 (Homo sapiens) (UniProt P07910); assay: Binding affinity to HNRPC in human HepG2 cell lysate after 1 hr by capture compound based LC/MS analysis; type: cell-free; procedure, shortened: as §1
Sequence of Heterogeneous nuclear ribonucleoproteins C1/C2 (Homo sapiens) (P07910 whole entry): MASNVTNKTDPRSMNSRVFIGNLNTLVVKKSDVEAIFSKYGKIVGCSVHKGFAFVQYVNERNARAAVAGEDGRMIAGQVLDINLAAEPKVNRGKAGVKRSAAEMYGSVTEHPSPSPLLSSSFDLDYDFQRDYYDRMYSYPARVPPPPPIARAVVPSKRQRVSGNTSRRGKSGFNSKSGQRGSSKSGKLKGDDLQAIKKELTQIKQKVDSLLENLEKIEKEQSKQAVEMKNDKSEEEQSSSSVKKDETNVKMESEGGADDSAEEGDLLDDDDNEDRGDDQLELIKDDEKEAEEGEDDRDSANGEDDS

[6] = biological target: Adenosine kinase (Homo sapiens) (UniProt P55263); assay: Binding affinity to ADK in human HepG2 cell lysate after 1 hr by capture compound based LC/MS analysis; type: cell-free; procedure, shortened: as §1
Sequence of Adenosine kinase (Homo sapiens) (P55263 2-362 limits assumed): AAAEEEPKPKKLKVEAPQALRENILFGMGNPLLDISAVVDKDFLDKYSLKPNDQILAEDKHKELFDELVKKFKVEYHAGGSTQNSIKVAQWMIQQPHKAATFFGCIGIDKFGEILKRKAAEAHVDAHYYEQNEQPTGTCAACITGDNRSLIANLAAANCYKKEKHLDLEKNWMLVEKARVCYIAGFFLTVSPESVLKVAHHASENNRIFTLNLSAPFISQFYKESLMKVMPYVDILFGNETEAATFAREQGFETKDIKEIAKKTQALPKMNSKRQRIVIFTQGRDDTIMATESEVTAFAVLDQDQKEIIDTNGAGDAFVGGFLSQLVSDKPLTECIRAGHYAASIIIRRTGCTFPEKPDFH

[7] = biological target: Histamine N-methyltransferase (Homo sapiens) (UniProt P50135); assay: Binding affinity to HNMT in human K562 cell lysate after 1 hr by capture compound based LC/MS analysis; type: cell-free; procedure, shortened: as §1
[8] = biological target: T1, Hypoxia up-regulated protein 1 (Homo sapiens); assay: Binding affinity to HYOU1 in human K562 cell lysate after 1 hr by capture compound based LC/MS analysis; type: cell-free; procedure, shortened: as §1
[9] = biological target: Heterogeneous nuclear ribonucleoproteins C1/C2 (Homo sapiens) (UniProt P07910); assay: Binding affinity to HNRPC in human K562 cell lysate after 1 hr by capture compound based LC/MS analysis; type: cell-free; procedure, shortened: as §1
[10] = biological target: Adenosine kinase (Homo sapiens) (UniProt P55263); assay: Binding affinity to ADK in human K562 cell lysate after 1 hr by capture compound based LC/MS analysis; type: cell-free; procedure, shortened: as §1
[11] = biological target: T2, Ribosyldihydronicotinamide dehydrogenase [quinone] (Homo sapiens) (UniProt P16083); assay: (§2) Displacement of (S)-N4-(2-(4-(4-(4-methyl-3-(4-(pyridin-3-yl)pyrimidin-2-ylamino)phenylcarbamoyl)benzyl)piperazin-1-yl)ethyl)-N1-(15-oxo-19-((3aS,4S,6aR)-2-oxohexahydro-1H-thieno[3,4-d]imidazol-4-yl)-4,7,10-trioxa-14-azanonadecyl)-2-(4-(3-(trifluoromethyl)-3H-diazirin-3-yl)benzamido)succinamide from NQO2 in human K562 cell lysate after 1 hr by capture compound based LC/MS analysis; type: cell-free
T2 sequence (whole entry): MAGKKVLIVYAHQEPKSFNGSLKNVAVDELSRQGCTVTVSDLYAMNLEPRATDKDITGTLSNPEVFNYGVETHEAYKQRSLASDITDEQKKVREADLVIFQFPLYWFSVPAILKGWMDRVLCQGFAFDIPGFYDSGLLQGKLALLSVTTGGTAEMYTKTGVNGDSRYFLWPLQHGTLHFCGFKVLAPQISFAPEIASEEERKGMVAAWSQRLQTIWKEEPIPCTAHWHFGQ
Procedure, shortened: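 K562 lysate (400 μg, precleared) was preincubated with competitor (final 100 μM) for 30 min at 4 °C. Capture compound (final 5 μM) was added for 1 h at 4 °C, then UV-crosslinked 10 min. Proteins were pulled down on streptavidin beads and trypsin-digested on-bead for 16 h at 37 °C, then analysed by nanoLC-Orbitrap MS/MS. Spectral counts in capture versus competition were compared, with duplicate experiments.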

[12] = biological target: T2, Ribosyldihydronicotinamide dehydrogenase [quinone] (Homo sapiens); assay: as §2, with “HepG2” for “K562”, “lysate at 100 uM” for “lysate”, “Western blot” for “capture compound based LC/MS”; type: cell-free
Procedure, shortened: (§3)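 Lysate (400 μg, precleared with streptavidin beads 30 min at 4 °C) in capture buffer was preincubated with competitor (final 100 μM) for 30 min at 4 °C. […] Streptavidin beads were added for 1 h at 4 °C, followed by anti-NQO2 (1:500) Western blot.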

[13] = biological target: T2, Ribosyldihydronicotinamide dehydrogenase [quinone] (Homo sapiens); assay: as §2, with “lysate at 100 uM” for “lysate”, “Western blot” for “capture compound based LC/MS”; type: cell-free; procedure, shortened: as §3
[14] = biological target: T2, Ribosyldihydronicotinamide dehydrogenase [quinone] (Homo sapiens); assay: (§4) Displacement of (S)-N4-(4-(3-(2-((4-carbamimidoylphenylamino)methyl)-1-methyl-N-(pyridin-2-yl)-1H-benzo[d]imidazole-5-carboxamido)propanamido)butyl)-N1-(15-oxo-19-((3aS,4S,6aR)-2-oxohexahydro-1H-thieno[3,4-d]imidazol-4-yl)-4,7,10-trioxa-14-azanonadecyl)-2-(4-(3-(trifluoromethyl)-3H-diazirin-3-yl)benzamido)succinamide from human recombinant NQO2 after 1 hr by silver staining-based SDS PAGE analysis
Procedure, shortened: (§5)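 Human recombinant NQO2 (1 μg) was preincubated 30 min at 4 °C with competitor, then capture compound was added at 5 μM final (competitors 100 μM final) and equilibrated 1 h at 4 °C. Samples were UV-irradiated 10 min, pulled down on streptavidin beads and resolved by silver-stained SDS-PAGE.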

[15] = biological target: T2, Ribosyldihydronicotinamide dehydrogenase [quinone] (Homo sapiens); assay: Displacement of (S)-N4-(2-(4-(4-(4-methyl-3-(4-(pyridin-3-yl)pyrimidin-2-ylamino)phenylcarbamoyl)benzyl)piperazin-1-yl)ethyl)-N1-(15-oxo-19-((3aS,4S,6aR)-2-oxohexahydro-1H-thieno[3,4-d]imidazol-4-yl)-4,7,10-trioxa-14-azanonadecyl)-2-(4-(3-(trifluoromethyl)-3H-diazirin-3-yl)benzamido)succinamide from human recombinant NQO2 after 1 hr by silver staining-based SDS PAGE analysis; procedure, shortened: as §5
[16] = biological target: T3, Leucine-rich repeat-containing protein 59 (Homo sapiens) (UniProt Q96AG4); assay: (§6) Displacement of 2-((R)-1-cyclohexyl-2-oxo-2-((S)-2-(4-(N-((S)-6,9,25-trioxo-29-((3aS,4S,6aR)-2-oxohexahydro-1H-thieno[3,4-d]imidazol-4-yl)-8-(4-(3-(trifluoromethyl)-3H-diazirin-3-yl)benzamido)-14,17,20-trioxa-5,10,24-triazanonacosyl)carbamimidoyl)benzylcarbamoyl)azetidin-1-yl)ethylamino)acetic acid from LRC59 in human HepG2 cell lysate after 1 hr by capture compound based LC/MS analysis; type: cell-free; procedure, shortened: as §1
T3 sequence (whole entry): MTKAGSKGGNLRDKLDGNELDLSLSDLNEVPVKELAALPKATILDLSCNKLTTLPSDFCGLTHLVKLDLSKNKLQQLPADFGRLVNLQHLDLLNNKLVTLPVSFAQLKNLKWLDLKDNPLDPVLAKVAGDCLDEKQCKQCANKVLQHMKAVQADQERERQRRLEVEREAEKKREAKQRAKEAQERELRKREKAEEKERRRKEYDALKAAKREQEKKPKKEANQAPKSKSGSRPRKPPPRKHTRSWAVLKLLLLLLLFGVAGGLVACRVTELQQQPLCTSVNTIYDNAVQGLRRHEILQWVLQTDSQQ

[17] = biological target: Vacuolar protein sorting-associated protein 35 (Homo sapiens) (UniProt Q96QK1); assay: as §6, with “VPS35” for “LRC59”; type: cell-free; procedure, shortened: as §1
[18] = biological target: T4, Ribosyldihydronicotinamide dehydrogenase [quinone] (Homo sapiens, UniProt P16083); assay: as §4, with “densitometric” for “silver staining-based SDS PAGE”
T4 sequence (P16083 whole entry): T2 sequence (whole entry)

[19] = biological target: T4, Ribosyldihydronicotinamide dehydrogenase [quinone]; assay: Inhibition of human recombinant NQO2-mediated mitomycin C metabolism using NADH as cosubstrate incubated for 5 mins prior to NADH addition measured after 30 mins by spectrophotometric analysis
Procedure, shortened: (§7)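 NQO2 (0.5 μM) with mitomycin C (50 μM) and four inhibitor concentrations in 100 mM potassium phosphate pH 5.8, 5 min at room temperature. Increasing NADH was then added and A340 followed for 30 min at rt. Ki from Lineweaver–Burk, IC50 from competitive Michaelis–Menten kinetics. Two experiments, duplicate points each.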

[20] = biological target: T4, Ribosyldihydronicotinamide dehydrogenase [quinone]; assay: Competitive inhibition of human recombinant NQO2-mediated mitomycin C metabolism using NADH as cosubstrate incubated for 5 mins prior to NADH addition measured after 30 mins by Michaelis-Menten plot analysis; procedure, shortened: as §7
[21] = Inhibition of human alpha thrombin using Boc-Val-Pro-Arg-AMC as substrate after 2 hrs by fluorometric analysis
Procedure, shortened: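 Human α-thrombin at 5.5 ng/mL final with Boc-Val-Pro-Arg-AMC (15 μM) in 50 mM Tris pH 7.5, 150 mM NaCl, 0.05% Tween 20. Compound tested as 16 two-fold dilutions in DMSO, 2.5 mM to 75 nM. Incubated 2 h at room temperature; fluorescence read at ex 355, em 460 nm for percent inhibition.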

Stability [1]: Stable | Activity [2]: Active
SMILES: N=C(N)c1ccc(CNC(=O)[C@@H]2CCN2C(=O)[C@H](NCC(=O)NCCCCNC(=O)C[C@H](NC(=O)c2ccc(C3(C(F)(F)F)N=N3)cc2)C(=O)NCCCOCCOCCOCCCNC(=O)CCCC[C@@H]2SC[C@@H]3NC(=O)N[C@@H]32)C2CCCCC2)cc1

Stability [1]: Stable | Activity [2]: inactive | Activity [3]: Active | Activity [4]: Active | Activity [5]: Active | Activity [6]: Active | Activity [7]: inactive | Activity [8]: inactive | Activity [9]: inactive | Activity [10]: inactive
SMILES: Cn1c(CNc2ccc(C(=N)NCCCCNC(=O)C[C@H](NC(=O)c3ccc(C4(C(F)(F)F)N=N4)cc3)C(=O)NCCCOCCOCCOCCCNC(=O)CCCC[C@@H]3SC[C@@H]4NC(=O)N[C@@H]43)cc2)nc2cc(C(=O)N(CCC(=O)O)c3ccccn3)ccc21

Activity [11]: Active | Activity [12]: Active | Activity [13]: Active | Activity [14]: Active | Activity [15]: Active
SMILES: Cc1ccc(NC(=O)c2ccc(CN3CCN(C)CC3)cc2)cc1Nc1nccc(-c2cccnc2)n1

Activity [16]: Active | Activity [17]: Active
SMILES: N=C(N)c1ccc(CNC(=O)[C@@H]2CCN2C(=O)[C@H](NCC(=O)O)C2CCCCC2)cc1

IC50 [18]: 1500 nM | Ki [19]: 900 nM | IC50 [20]: 800 nM | IC50 [21]: 1.2 nM
SMILES: CCOC(=O)CCN(C(=O)c1ccc2c(c1)nc(CNc1ccc(C(=N)N)cc1)n2C)c1ccccn1 [DABIGATRAN ETHYL ESTER]

IC50 [18]: 11000 nM | Ki [19]: 70000 nM | IC50 [20]: > 10000 nM
SMILES: [H]/N=C(/N)c1ccc(NCc2nc3cc(C(=O)N(CCC(=O)O)c4ccccn4)ccc3n2C)cc1 [DABIGATRAN]
